# Test results reported in PubChem BioAssay.
# Active and inactive are the calls of the source.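 Rule for the calls, unless noted: active = Her2 level under about 52% in both replicate screens, with viability over 70% of control (limit read from the data); inconclusive = Her2 under the limit in one screen only, or viability under 70%; inactive = Her2 level above the set limit.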
# Key:
# [1] = reducers of endogenous Her2 protein level, primary screen, SKBR3 breast tumor cells, AlphaScreen, ATP viability (AID 461); conditions: 18-24 h, measured here: SKBR3 viability, ATP luminescence, at 10 µM;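 for Her2 level: lower value means less Her2 protein in the cells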;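 for viability: percent of carrier control wells set as 100% viability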
# [2] = target: Receptor tyrosine-protein kinase erbB-2 (Homo sapiens) (UniProt P04626); test: as above; conditions: 18-24 h, at 10 µM, stronger effect = lower value
# Sequence of Receptor tyrosine-protein kinase erbB-2 (Homo sapiens) (P04626 whole entry, looked up): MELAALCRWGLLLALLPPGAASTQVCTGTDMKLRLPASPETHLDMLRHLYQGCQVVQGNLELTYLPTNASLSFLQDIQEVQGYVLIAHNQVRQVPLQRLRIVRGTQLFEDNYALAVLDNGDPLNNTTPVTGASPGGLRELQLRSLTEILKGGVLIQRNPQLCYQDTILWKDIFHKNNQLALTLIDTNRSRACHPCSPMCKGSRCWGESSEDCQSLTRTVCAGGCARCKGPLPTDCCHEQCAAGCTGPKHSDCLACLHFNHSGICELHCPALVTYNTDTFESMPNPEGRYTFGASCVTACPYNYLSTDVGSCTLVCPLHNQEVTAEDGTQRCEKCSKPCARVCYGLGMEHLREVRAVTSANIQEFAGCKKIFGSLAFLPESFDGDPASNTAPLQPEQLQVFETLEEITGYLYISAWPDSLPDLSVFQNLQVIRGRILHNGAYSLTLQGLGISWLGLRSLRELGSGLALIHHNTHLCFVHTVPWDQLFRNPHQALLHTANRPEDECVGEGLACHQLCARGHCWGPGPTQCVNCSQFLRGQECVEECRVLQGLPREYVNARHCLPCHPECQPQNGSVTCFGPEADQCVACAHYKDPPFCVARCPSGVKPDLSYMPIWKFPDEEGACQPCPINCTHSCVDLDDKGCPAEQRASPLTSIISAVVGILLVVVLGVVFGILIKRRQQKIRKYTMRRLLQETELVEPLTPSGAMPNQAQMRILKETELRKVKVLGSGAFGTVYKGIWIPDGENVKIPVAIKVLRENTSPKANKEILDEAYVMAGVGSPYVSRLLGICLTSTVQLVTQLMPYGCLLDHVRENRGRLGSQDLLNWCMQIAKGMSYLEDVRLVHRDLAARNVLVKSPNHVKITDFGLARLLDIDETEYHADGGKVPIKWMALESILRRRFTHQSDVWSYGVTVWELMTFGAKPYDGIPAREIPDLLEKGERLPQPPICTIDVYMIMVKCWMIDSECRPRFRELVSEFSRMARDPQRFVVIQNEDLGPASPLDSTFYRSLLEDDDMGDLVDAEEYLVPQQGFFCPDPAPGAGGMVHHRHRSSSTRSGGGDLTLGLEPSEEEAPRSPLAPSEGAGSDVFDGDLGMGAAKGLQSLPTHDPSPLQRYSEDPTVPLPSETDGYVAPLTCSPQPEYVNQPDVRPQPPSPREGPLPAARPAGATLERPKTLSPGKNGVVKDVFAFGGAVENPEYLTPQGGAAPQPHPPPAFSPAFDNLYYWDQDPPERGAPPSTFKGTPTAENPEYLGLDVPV
# [3] = SK-BR-3 cell growth inhibitors, pilot screen, 24 h, human (AID 572;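 active = viability at or below 10% of carrier control in both of two separate runs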;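 note: compound exposure lasted between 18 and 24 h rather than exactly 24 h; 100% = carrier-treated control wells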); conditions: SK-BR-3 viability, CellTiter-Glo luminescence, at 10 µM, stronger effect = lower value
# [4] = HUVEC growth inhibition – cell-based, human, primary screen (AID 575;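 active = viability at or below 30% in both replicate assays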;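 note: 100% = median of untreated cell wells with 0.1% DMSO on each plate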); conditions: HUVEC proliferation, CellTiter-Glo luminescence, 72 h; at 10 µM; stronger effect = lower value
# How it was run: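 Material: primary human umbilical vein endothelial cells / Schedule: 72 h exposure, 37 °C, 5% CO2, 30 min RT equilibration / Signal: ATP-based CellTiter-Glo luminescent read / Read-out basis: percent of median DMSO-control luminescence / Control set: 32 DMSO-only cell-control wells (high), 32 MePR drug-control wells (low) per plate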
# [5] = growth inhibitors of H69AR lung tumor, primary screen, human, duplicate replicates (AID 580;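 active = viability at or under a set limit in both replicates, limit being median viability minus 3 SD, cut at about 48% in these data, passing the limit was not always enough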;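 note: 100% = mean luminescence of untreated wells and 0% = no signal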); conditions: H69AR lung tumor cells viability, ATP luminescence, 72 h; at 10 µM; stronger effect = lower value
# [6] = reversal of MRP1-mediated doxorubicin resistance, pilot screen, H69AR cells, doxorubicin co-treatment (AID 601;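 active = viability loss from added drug above about 55%, and viability with drug at most 40%, in both replicates, limit read from the data, passing the limit was not always enough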); conditions: CellTiter-Glo, 72 h, at 10 µM; for differential viability (reversal): stronger effect = higher value
# [7] = 384-well plate pilot, post-Golgi transport modulator project, inhibition of yeast transport mutant growth (AID 636; in the data active = inhibition above about 31%); conditions: absorbance 615 nm, about 18 h, stronger effect = higher value
# [8] = growth suppression of yeast trafficking mutant, preliminary HTS, modulators of trafficking downstream of Golgi apparatus project, 1536-format plate, OD 615 nm (AID 637; in the data active = inhibition above about 30%); conditions: yeast transport mutant growth, absorbance 615 nm, 18 h; stronger effect = higher value
# [9] = H69AR cells + 2 uM doxorubicin, measured here: viability with 2 uM doxorubicin, stronger effect = lower value
# [10] = H69AR cells, compound alone cytotoxicity
Structure (SMILES),viability [1] [%],Her2 level [2],viability [3],viability [4],viability [5],differential viability (reversal) ([6]; H69AR cells + 2 uM doxorubicin),"viability [6, 9] [%]","viability [6, 10] [%]",inhibition [7],inhibition [8]
COc1ccc2c(c1)Sc1ccccc1N2CCN(C)C,88.5,86.5% (inactive),88.5% (inactive),59.1% (inactive),68.8% (inactive),-3.43% (inactive),72.3,68.8,-5.39% (inactive),-6.29% (inactive)
Cc1cccc(C)c1OCc1nnc2c3cnn(C)c3ncn12,100,138% (inactive),100% (inactive),105% (inactive),91.9% (inactive),-2.03% (inactive),94,91.9,-2.11% (inactive),-4.59% (inactive)
COc1ccc(CNC(=O)c2cc3c(=O)n4ccccc4nc3n(Cc3ccco3)c2=N)cc1,114,97.5% (inactive),114% (inactive),105% (inactive),110% (inactive),33% (inactive),76.9,110,-0.39% (inactive),-5.08% (inactive)
CCc1cc(=O)oc2c(CN3CCN(C)CC3)c(O)c(Cl)cc12,107,93.5% (inactive),107% (inactive),92.6% (inactive),98.4% (inactive),6.53% (inactive),91.8,98.4,-2.5% (inactive),-3.61% (inactive)
CC(C)CNC(=O)C1CC(=O)OC12CCCCC2 (stereo not given),100,95% (inactive),100% (inactive),112% (inactive),113% (inactive),22.3% (inactive),90.5,113,-8.11% (inactive),4.92% (inactive)
Cc1ccc(-c2nnn(CC(=O)N(CC(=O)NC3CCCCC3)c3cnc4ccccc4c3)n2)o1,98,92% (inactive),98% (inactive),93.3% (inactive),96.5% (inactive),15.9% (inactive),80.6,96.5,-7.6% (inactive),-1.61% (inactive)
CCOC(=O)N1CCN(C(=O)CSCC(=O)Nc2nc(-c3ccc(OC)cc3)cs2)CC1,116,104% (inactive),116% (inactive),77.8% (inactive),94.9% (inactive),1.77% (inactive),93.1,94.9,-1.3% (inactive),-6.89% (inactive)
COc1ccc(CCNC(=O)C2CC(=O)N(c3ccccc3)C2)cc1OC (stereo not given),124,99.5% (inactive),124% (inactive),89.7% (inactive),91.5% (inactive),1.51% (inactive),90,91.5,-2.47% (inactive),-1.8% (inactive)
Cc1cc2n(n1)C(c1ccccc1)Nc1ccccc1-2 (stereo not given),97,104% (inactive),97% (inactive),77.1% (inactive),90.7% (inactive),1.64% (inactive),89.1,90.7,-6% (inactive),-6.13% (inactive)
CC(C)COC(=O)N(C)c1ccc(C(O)(C(F)(F)F)C(F)(F)F)cc1,102,95% (inactive),102% (inactive),93.1% (inactive),89.8% (inactive),3.42% (inactive),86.4,89.8,-2.57% (inactive),-8.57% (inactive)
COc1cccc(CNC(=O)C2CCN(c3cnccn3)CC2)c1,87.5,118% (inactive),87.5% (inactive),88.4% (inactive),96.2% (inactive),8.93% (inactive),87.3,96.2,-4.67% (inactive),16.8% (inactive)
Cc1ccc2cc3cc(C(=O)N4CC(C)CC(C)C4)oc3nc2c1 (stereo not given),108,78.5% (inactive),108% (inactive),69.3% (inactive),89.2% (inactive),3.71% (inactive),85.5,89.2,-2.47% (inactive),-6.35% (inactive)
O=C(O)C1CC(=O)N(Cc2ccccc2)C1 (stereo not given),109,96.5% (inactive),109% (inactive),91.2% (inactive),90.2% (inactive),0.445% (inactive),89.8,90.2,-5.39% (inactive),6.23% (inactive)
COCC(=O)N(Cc1cc2cc(OC)ccc2[nH]c1=O)c1ccccc1,104,112% (inactive),104% (inactive),90.3% (inactive),90.4% (inactive),3.91% (inactive),86.5,90.4,-2.86% (inactive),-6% (inactive)
CCCn1c2ccccc2c2nnc(SCC(=O)Nc3ncccn3)nc21,105,75.5% (inactive),105% (inactive),93.4% (inactive),87.6% (inactive),10.3% (inactive),77.4,87.6,-0.53% (inactive),-2.36% (inactive)
COc1cccc(-c2cc(C(=O)N3CCc4ccccc4C3)no2)c1,99.5,104% (inactive),99.5% (inactive),67.7% (inactive),96.8% (inactive),-5.97% (inactive),103,96.8,-8.51% (inactive),-4.59% (inactive)

Structure (SMILES),viability [1] [%],Her2 level [2],viability [3],viability [4],viability [5],differential viability (reversal) ([6]; H69AR cells + 2 uM doxorubicin),"viability [6, 9] [%]","viability [6, 10] [%]",inhibition [7],inhibition [8]
O=c1c2ccccc2nc(SCc2cccc(F)c2)n1Cc1ccco1,104,97.5% (inactive),104% (inactive),87.6% (inactive),84.2% (inactive),1.36% (inactive),82.8,84.2,-5.33% (inactive),-0.63% (inactive)
Cc1oc(-c2ccccc2F)nc1CS(=O)(=O)CC(=O)NCc1ccco1,116,124% (inactive),116% (inactive),85.9% (inactive),93.8% (inactive),7.03% (inactive),86.8,93.8,-3.2% (inactive),-2.62% (inactive)
CCCCOc1cc(=O)[nH]c(=O)[nH]1,108,99% (inactive),108% (inactive),95.2% (inactive),102% (inactive),8.32% (inactive),93.4,102,-2.11% (inactive),-7.33% (inactive)
Cc1cccc(CCNC(=O)CCc2nc(-c3ccccc3F)no2)c1,91.5,104% (inactive),91.5% (inactive),89.1% (inactive),93.5% (inactive),9.82% (inactive),83.7,93.5,-2.37% (inactive),-5% (inactive)
O=C(NC1CCCCC1)N(Cc1ccccc1)Cc1ccco1,94.5,98% (inactive),94.5% (inactive),101% (inactive),100% (inactive),3.09% (inactive),97.3,100,0.54% (inactive),-3.11% (inactive)
CCc1nc(NCCCN2CCOCC2)c2oc3ccccc3c2n1,88,95% (inactive),88% (inactive),80.3% (inactive),89.1% (inactive),0.87% (inactive),88.2,89.1,-0.13% (inactive),0.81% (inactive)
Cc1coc2cc3oc(=O)c4c(c3cc12)CCC4,111,81.5% (inactive),111% (inactive),85.1% (inactive),104% (inactive),6.42% (inactive),97.2,104,-2.7% (inactive),-2.86% (inactive)
Nc1cc(-c2ccc(Br)cc2)nn1S(=O)(=O)c1ccccc1,90,108% (inactive),90% (inactive),74.2% (inactive),88% (inactive),0.535% (inactive),87.5,88,0.26% (inactive),3.67% (inactive)
O=C(CSc1nnc(CNC(=O)c2cccs2)o1)NCCc1ccccc1,104,103% (inactive),104% (inactive),92.4% (inactive),101% (inactive),2.05% (inactive),98.6,101,-0.9% (inactive),-3% (inactive)
COC(=O)c1[nH]c2cc(OC)ccc2c1NC(=O)CCN1CCCCC1,85,114% (inactive),85% (inactive),116% (inactive),98.2% (inactive),2.35% (inactive),95.8,98.2,-1.97% (inactive),-4.43% (inactive)
CCOC(=O)c1cccnc1SCC(=O)NC(C)CC (stereo not given),92,93% (inactive),92% (inactive),96.7% (inactive),102% (inactive),9.73% (inactive),92.3,102,2.08% (inactive),-3.61% (inactive)
COCCCn1c(SCC(=O)Nc2cccc(C)n2)nnc1-c1ccco1,95,82.5% (inactive),95% (inactive),106% (inactive),98.5% (inactive),12.9% (inactive),85.6,98.5,-3.6% (inactive),-2.95% (inactive)
CCCCCCC(C)n1[nH]c(=O)c2c(C)cc(=O)[nH]c21 (stereo not given),89.5,107% (inactive),89.5% (inactive),77.7% (inactive),94.2% (inactive),-4.37% (inactive),98.6,94.2,-1.73% (inactive),-7.54% (inactive)
CCOC(=O)CSc1nnc(NC(=O)c2cccc(S(=O)(=O)N3CCCCC3)c2)s1,94,87.5% (inactive),94% (inactive),79.6% (inactive),101% (inactive),9.55% (inactive),91.2,101,-3.03% (inactive),-1.67% (inactive)
COc1ccc(C2CC(=O)c3c(C)nc(N4CCN(c5ccccc5)CC4)nc3C2)cc1 (stereo not given),90,88% (inactive),90% (inactive),98.5% (inactive),97.3% (inactive),19% (inactive),78.3,97.3,0.79% (inactive),-5.9% (inactive)
O=C(CCN1CCN(C(=O)c2ccco2)CC1)Nc1ccc(F)cc1,97.5,95% (inactive),97.5% (inactive),99.8% (inactive),97% (inactive),6.06% (inactive),90.9,97,-4.93% (inactive),2.95% (inactive)
